This is an account of results in ChEMBL document CHEMBL1240347, “MK-7009, a potent and selective inhibitor of hepatitis C virus NS3/4A protease” (Antimicrob Agents Chemother, 2010).

The subject of one series is Pan troglodytes. As to the kind of experiment: AUC in chimpanzee at 10 mg/kg, po from 0 to 24 hrs by LC/MS/MS analysis. As to conditions: in vivo.
Series [1] can be described thus: AUC (0-24 hrs) in chimpanzee at 10 mg/kg, po by LC/MS/MS analysis. Format: ADME, organism-based, Pan troglodytes. The note with it: plasma. Also noted: time < 24 hr, dose 10 mg/kg, route oral. The essentials: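 Two HCV-uninfected chimpanzees (about 57 and 52 kg) drank the dose voluntarily in a chocolate milk vehicle (0.67 ml/kg). EDTA plasma was stored at −70°C and quantified by LC/MS/MS after protein precipitation.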

The nature of series [2]: Metabolic stability in chimpanzee liver assessed as drug level at 10 mg/kg, po after 12 hrs by LC/MS/MS analysis. Format: ADME, organism-based, Pan troglodytes. Also on record: dose 10 mg/kg, route oral. The note with it: read-out: Drug uptake. The procedure, abridged: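 Two uninfected chimpanzees were dosed orally in chocolate milk vehicle (0.67 ml/kg). A liver biopsy (~200 μl) was taken under sedation at the single 12-h time point, homogenized in 4 volumes of deionized water, and analysed by LC/MS/MS after protein precipitation.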

Series [3] is described as follows: Half life in rhesus monkey at 2 mg/kg, iv by LC/MS/MS analysis. It is filed as ADME, organism-based, Macaca mulatta. Also on record: dose 2 mg/kg, route intravenous. As to conditions: in vivo. The procedure, abridged: (§1)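 Fasted animals received an intravenous bolus in DMSO at 1.0 ml/kg (rat), 0.1 ml/kg (dog) or 0.1 ml/kg (rhesus), with n = 3. Blood was drawn into EDTA tubes, and plasma was separated by centrifugation and stored at −70°C. Drug was quantified by LC/MS/MS after protein precipitation.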

A short description of series [4]: Half life in dog at 2 mg/kg, iv by LC/MS/MS analysis. As to conditions: in vivo. Format: ADME, organism-based, Canis lupus familiaris. Also on record: dose 2 mg/kg, route intravenous. The procedure, abridged:
as §1

A further series has as its target T1, Cathepsin L2 (Homo sapiens, UniProt O60911).
T1 sequence (O60911 whole entry): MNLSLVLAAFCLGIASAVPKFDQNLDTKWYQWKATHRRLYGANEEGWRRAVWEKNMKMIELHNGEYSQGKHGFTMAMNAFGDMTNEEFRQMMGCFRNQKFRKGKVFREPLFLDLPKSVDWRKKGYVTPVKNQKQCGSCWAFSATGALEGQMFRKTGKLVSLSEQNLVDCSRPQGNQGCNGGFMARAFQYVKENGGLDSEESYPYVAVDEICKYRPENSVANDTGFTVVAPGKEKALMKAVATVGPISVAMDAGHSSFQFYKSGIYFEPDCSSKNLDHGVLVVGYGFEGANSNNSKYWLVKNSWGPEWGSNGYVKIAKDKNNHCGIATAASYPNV
As to the kind of experiment: Inhibition of human Cathepsin V.

A further series deals with T2, Chymase (Homo sapiens, UniProt P23946).
T2 sequence (P23946 whole entry): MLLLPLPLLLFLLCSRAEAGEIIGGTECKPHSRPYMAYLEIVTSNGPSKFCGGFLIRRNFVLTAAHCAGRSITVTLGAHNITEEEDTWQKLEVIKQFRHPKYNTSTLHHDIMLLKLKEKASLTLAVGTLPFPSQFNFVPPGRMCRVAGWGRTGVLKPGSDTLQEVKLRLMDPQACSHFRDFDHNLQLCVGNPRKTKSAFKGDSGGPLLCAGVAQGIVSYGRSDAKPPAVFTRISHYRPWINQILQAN
As to the kind of experiment: Inhibition of human Chymase.

Series [5] is described as follows: Cytotoxicity against […] cells. It is filed as cell-based. As to conditions: HB1.
Series [6] can be described thus: Metabolic stability in rhesus monkey liver assessed as drug level at 5 mg/kg, po after 24 hrs by LC/MS/MS analysis. As to conditions: read-out: Drug uptake. Also on record: dose 5 mg/kg, route oral. It is filed as ADME, organism-based, Macaca mulatta. The procedure, abridged: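 Single oral dose in polyethylene glycol 400 (2.0 ml/kg). A liver biopsy (~200 μl) was taken under sedation and homogenized in 4 volumes of deionized water. Drug was quantified by LC/MS/MS after protein precipitation.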

The target of another series is T3, Cathepsin K (Homo sapiens, UniProt P43235).
T3 sequence (P43235 whole entry): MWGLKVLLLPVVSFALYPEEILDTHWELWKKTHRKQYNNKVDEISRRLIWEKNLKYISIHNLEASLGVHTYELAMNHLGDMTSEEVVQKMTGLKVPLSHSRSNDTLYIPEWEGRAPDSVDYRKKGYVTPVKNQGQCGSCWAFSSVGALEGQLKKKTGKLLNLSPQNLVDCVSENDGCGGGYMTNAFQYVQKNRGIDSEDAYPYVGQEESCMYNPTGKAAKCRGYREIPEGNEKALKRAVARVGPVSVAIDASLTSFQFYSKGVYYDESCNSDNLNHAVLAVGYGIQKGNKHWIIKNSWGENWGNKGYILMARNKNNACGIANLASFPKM
As to the kind of experiment: Inhibition of human Cathepsin K.

The nature of series [7]: AUC (0-24 hrs) in rat at 2 mg/kg, iv by LC/MS/MS analysis. Format: ADME, organism-based. Also noted: time < 24 hr, dose 2 mg/kg, route intravenous. As to conditions: plasma. The procedure, abridged:
as §1

The subject of series [8] is Hepatitis C virus. As to the kind of experiment: Antiviral activity against Hepatitis C virus containing NS3/4a Con1 sequence by transient cell-base protease activity. It is filed as functional, organism-based, Hepacivirus hominis.
Series [9] concerns Hepatitis C virus. In words: Antiviral activity against Hepatitis C virus genotype 2a infected in […] cell by cell-based HCV replicon assay in presence of 10% fetal bovine serum. Format: functional, organism-based, Hepacivirus hominis.
Series [10] in a line: Plasma clearance in dog at 2 mg/kg, iv by LC/MS/MS analysis. Also on record: dose 2 mg/kg, route intravenous. Format: ADME, organism-based, Canis lupus familiaris. The essentials: as §1
For series [11], the system named is Hepatitis C virus. As to the kind of experiment: Antiviral activity against Hepatitis C virus containing NS3/A156T protease mutant activity by TaqMan-based assay. It is filed as functional, organism-based, Hepacivirus hominis. The essentials:
(§2)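 Panel of stable HCV replicon cell lines carrying NS3 protease mutations. Replicon RNA read out by a TaqMan-based assay, and EC50 values determined.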
Background: In qPCR the cycle at which signal appears reflects the starting amount.

For series [12], the system named is Hepatitis C virus. As to the kind of experiment: Antiviral activity against Hepatitis C virus containing NS3/R155K protease mutant activity by TaqMan-based assay. Format: functional, organism-based, Hepacivirus hominis. The essentials:
as §2

A short description of series [13]: Volume of distribution in rat at 2 mg/kg, iv by LC/MS/MS analysis. It is filed as ADME, organism-based. Also noted: dose 2 mg/kg, route intravenous. As to conditions: in vivo. The essentials: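 Fasted animals received an IV bolus in DMSO at 1.0 ml/kg for rats and 0.1 ml/kg for dogs and rhesus monkeys, at 2 mg/kg; n = 3 per species. Blood was drawn into EDTA tubes at set times, and plasma was separated by centrifugation and stored at −70°C. Drug was quantified by LC/MS/MS after protein precipitation.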

Series [14] concerns Hepatitis C virus. In words: Antiviral activity against Hepatitis C virus containing NS3/4a ps31 sequence by transient cell-base protease activity. It is filed as functional, organism-based, Hepacivirus hominis. The essentials:
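Transient cell-based phenotype assay of protease activity, using NS3/4A sequences cloned from plasma of HCV-infected patients. EC50s were determined.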

A short description of series [15]: AUC (0-24 hrs) in rhesus monkey at 5 mg/kg, po by LC/MS/MS analysis. The note with it: plasma. It is filed as ADME, organism-based, Macaca mulatta. Also on record: time < 24 hr, dose 5 mg/kg, route oral. The procedure, abridged: (§3)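 Dosed orally as a solution in polyethylene glycol 400 (2.0 ml/kg), with n = 3. EDTA plasma was centrifuged off and held at −70°C. Drug levels were determined by LC/MS/MS following protein precipitation.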

Series [16] is described as follows: Inhibition of Hepatitis C virus genotype 1a NS3/4A protease activity. Also on record: species or system Hepatitis C virus subtype 1a. The essentials:
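Recombinant NS3/4A protease was expressed in and purified from E. coli. Inhibition was measured by a time-resolved, internally quenched fluorescence assay at low enzyme concentration. Kis were reported.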

Series [17] can be described thus: Cmax in dog at 5 mg/kg, po by LC/MS/MS analysis. Format: ADME, organism-based, Canis lupus familiaris. Also on record: dose 5 mg/kg, route oral. As to conditions: in vivo. The essentials:
as §3

The next series addresses Cathepsin B (Homo sapiens, UniProt P07858). As to the kind of experiment: Inhibition of human Cathepsin B.

One may read the AUC as the area under the concentration-time curve, a measure of exposure. As a reminder, the AUC(0-t) is exposure summed from dosing to a finite time, without extrapolation to infinity. The term half-life denotes the time needed for the level to fall by half in the phase considered. The term IC50 denotes the midpoint of a concentration-inhibition curve. One may read the EC50 as the concentration giving half of the maximal effect. For orientation: clearance means the rate of elimination divided by the concentration. One may read the Vd as the apparent volume that relates the amount in the body to the concentration in plasma or blood. As a reminder, the Ki is the dissociation constant of the complex between target and ligand, obtained from inhibition or displacement. What is called Cmax is the peak of the concentration-time curve. `CC[C@@H]1C[C@]1(NC(=O)[C@@H]1C[C@@H]2CN1C(=O)[C@H](C(C)(C)C)NC(=O)OCC(C)(C)CCCCc1cccc3c1CN(C3)C(=O)O2)C(=O)NS(=O)(=O)C1CC1` [VANIPREVIR] gave an AUC in the series on Pan troglodytes of 5.2 µM·h. The AUC(0-t) at 24 h in [1] was 5.2 µM·h; in series [7], 0.6 µM·h; in series [15] it was 0.05 µM·h. For the same compound, in series [2], the concentration at 12 h was determined as 31000 nM. Besides, the half-life was found to be 1.3 h in [3] and 1.2 h in series [4]. Also, the IC50 on Cathepsin L2, against Chymase, at Cathepsin K and against Cathepsin B was more than 10000 nM each time. In addition, the EC50 is more than 50000 nM in series [5]; 4.1 nM in the series with Hepatitis C virus [8]; 15 nM with Hepatitis C virus [9]; 200 nM in the series on Hepatitis C virus [11]; 350 nM in the series with Hepatitis C virus [12]; 3.4 nM in the series on Hepatitis C virus [14]. Further, the concentration at 24 h in series [6] amounted to 200 nM. In series [10], this compound came in with a clearance of 11 mL/min/kg. Moreover, the Vd in series [13] stood at 1.9 L/kg. The same compound displayed a Ki in series [16] of 0.07 nM. The compound further yielded a Cmax in series [17] of 500 nM.
